Data taken from ChEMBL document CHEMBL4673366, “Cyclic Phosphopantothenic Acid Prodrugs for Treatment of Pantothenate Kinase-Associated Neurodegeneration” (J Med Chem, 2020).

Legend:
[1] = Induction of Coenzyme A regeneration in human IMR-32 PANK2 knockdown cells at 50 uM for 24 hrs by HPLC analysis relative to control; format: functional
Procedure, shortened: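 PANK2-knockout neuroblastoma cells were grown in MEM with 10% FBS and 1 µg/mL puromycin and seeded at 0.2×10⁶ cells/well. After 72 h, they were dosed at 50 µM in DMSO (final 0.1%) at 37 °C. Washed, frozen pellets were reconstituted in ammonium acetate (pH 5.1) with internal standard, and free CoA was measured by LC-MS/MS. Intracellular volume was taken as 2 µL/10⁶ cells; results are fold over vehicle-treated cells.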

[2] = Stability of compound in human whole blood assessed as half life; format: ADME, tissue-based
[3] = Stability of compound in human hepatocytes assessed as half life; format: ADME, cell-based, Hepatocyte
[4] = Apparent permeability in porcine brain endothelial cells; format: ADME, cell-based, Sus scrofa, Endothelial cell; details: pig
[5] = Stability of compound in human plasma assessed as half life; format: ADME, cell-free
[6] = Increase in free coenzyme A level in C57BL6 mouse brain at 500 mg/kg, po administered as single dose measured after 24 hrs UPLC quadrupole-time-of-flight mass spectrometry (Rvb =0%); format: functional
Procedure, shortened: (§1)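 C57BL6 mice, three per time point, received one oral 500 mg/kg dose of isotopically labeled prodrug, and brains were taken at 0, 1, 6 and 24 h. Brains were homogenized in water (3 mL/g), protein was precipitated with MeOH, and dried supernatant was reconstituted in 10 mM ammonium acetate (pH ~5). Analysis was UPLC-QTOF MS in positive ESI, scoring labeled CoA (+6, +4 amu) as a share of free CoA.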

[7] = Increase in free coenzyme A level in C57BL6 mouse brain at 500 mg/kg, po administered as single dose measured after 1 hr UPLC quadrupole-time-of-flight mass spectrometry (Rvb =0%); format: functional; procedure, shortened: as §1
[8] = Increase in free coenzyme A level in C57BL6 mouse brain at 500 mg/kg, po administered as single dose measured after 6 hrs UPLC quadrupole-time-of-flight mass spectrometry (Rvb =0%); format: functional; procedure, shortened: as §1

Compound: CCc1cc(C(=O)OCOP2(=O)OCC(C)(C)[C@H](C(=O)NCCC(=O)OC)O2)n(C)n1 (mixture of isomers)
- fold change (FC) [1]: 130

Compound: COC(=O)CCNC(=O)[C@@H]1O[P@](=O)(Oc2ccc(C[C@H](N)C(=O)OC)cc2)OCC1(C)C
- fold change (FC) [1]: 81
- half-life [2]: 30 min

Compound: CCc1cc(C(=O)OCO[P@]2(=O)OCC(C)(C)[C@H](C(=O)NCCC(=O)OC)O2)n(C)n1 (relative stereo)
- half-life [2]: < 9.6 min

Compound: COC(=O)CCNC(=O)[C@@H]1OP(=O)(OCOC(=O)c2ccns2)OCC1(C)C (mixture of isomers)
- fold change (FC) [1]: 37

Compound: COC(=O)CCNC(=O)[C@@H]1O[P@](=O)(Oc2ccc(C#N)cc2)OCC1(C)C
- fold change (FC) [1]: 7
- half-life [2]: 27.6 min

Compound: COC(=O)CCNC(=O)[C@@H]1OP(=O)(OCOC(=O)c2cnccn2)OCC1(C)C (mixture of isomers)
- fold change (FC) [1]: 77

Compound: COC(=O)CCNC(=O)[C@@H]1OP(=O)(OCOC(=O)c2cncs2)OCC1(C)C (mixture of isomers)
- fold change (FC) [1]: 88

Compound: COC(=O)CCNC(=O)[C@@H]1O[P@@](=O)(OCOC(=O)c2scnc2C)OCC1(C)C
- half-life [3]: 30 min
- Papp [4]: 5.1 ×10⁻⁶ cm/s
- fold change (FC) [1]: 40
- half-life [2]: > 60 min

Compound: COC(=O)CCNC(=O)[C@@H]1O[P@@](=O)(OCOC(=O)c2scnc2C(C)(C)C)OCC1(C)C (relative stereo)
- half-life [2]: > 60 min

Compound: COC(=O)CCNC(=O)[C@@H]1O[P@](=O)(OCOC(=O)c2scnc2C)OCC1(C)C (relative stereo)
- half-life [2]: < 9.6 min

Compound: CC(C)(C)C(=O)OCO[P@@]1(=O)OCC(C)(C)[C@H](C(=O)NCCC(=O)OCCS(C)(=O)=O)O1
- fold change (FC) [1]: 121
- half-life [2]: < 9.6 min

Compound: COC(=O)CCNC(=O)[C@@H]1OP(=O)(OCOC(=O)c2scnc2C)OCC1(C)C (mixture of isomers)
- fold change (FC) [1]: 44

Compound: COC(=O)CCNC(=O)[C@@H]1OP(=O)(OCOC(=O)C2(C(N)=O)CC2)OCC1(C)C (mixture of isomers)
- fold change (FC) [1]: 12

Compound: COC(=O)CCNC(=O)[C@@H]1O[P@](=O)(OCOC(=O)c2cncs2)OCC1(C)C (relative stereo)
- half-life [5]: < 9.6 min

Compound: COC(=O)CCNC(=O)[C@@H]1O[P@@](=O)(OCOC(=O)c2ocnc2C)OCC1(C)C (relative stereo)
- half-life [2]: 31.2 min

Compound: CO[13C](=O)[13CH2][13CH2][15NH]C(=O)[C@@H]1OP(=O)(OCOC(=O)C(C)(C)C)OCC1(C)C (stereo partly specified)
- Activity [6]: 12.9%
- Activity [7]: 0%
- Activity [8]: 2.7%

Compound: COC(=O)CCNC(=O)[C@@H]1OP(=O)(OCOC(=O)c2ccccc2)OCC1(C)C (mixture of isomers)
- fold change (FC) [1]: 278

Compound: COC(=O)CCNC(=O)[C@@H]1O[P@@](=O)(OCOC(=O)C(C)(C)C)OCC1(C)C
- fold change (FC) [1]: 198

Compound: COC(=O)CCNC(=O)[C@@H]1O[P@](=O)(Oc2ccc(S(F)(F)(F)(F)F)cc2)OCC1(C)C
- fold change (FC) [1]: 34
- half-life [2]: 30 min

Compound: CC(C)(C)C(=O)OCO[P@@]1(=O)OCC(C)(C)[C@H](C(=O)NCCC(=O)O)O1
- fold change (FC) [1]: 4
- half-life [2]: > 60 min

Compound: COC(=O)CCNC(=O)[C@@H]1O[P@@](=O)(OCOC(=O)c2cc(C)nn2C)OCC1(C)C (relative stereo)
- half-life [2]: > 60 min

Compound: COC(=O)CCNC(=O)[C@@H]1O[P@@](=O)(OCOC(=O)c2ccnn2C)OCC1(C)C (relative stereo)
- half-life [2]: > 60 min

Compound: COC(=O)CCNC(=O)C1OP(=O)(Oc2ccc(F)cc2)OCC1(C)C (mixture of isomers)
- half-life [2]: > 60 min

Compound: COC(=O)CCNC(=O)[C@@H]1OP(=O)(OCOC(=O)C(C)C)OCC1(C)C (mixture of isomers)
- fold change (FC) [1]: 92

Compound: COC(=O)CCNC(=O)[C@@H]1O[P@](=O)(OCOC(=O)c2cc(C)nn2C)OCC1(C)C (relative stereo)
- half-life [2]: < 9.6 min

Compound: CCc1cc(C(=O)OCO[P@@]2(=O)OCC(C)(C)[C@H](C(=O)NCCC(=O)OC)O2)n(C)n1
- half-life [3]: 18 min
- Papp [4]: 11.8 ×10⁻⁶ cm/s
- fold change (FC) [1]: 14
- half-life [2]: ≥ 58.2 min

Compound: COC(=O)CCNC(=O)[C@@H]1O[P@](=O)(OCOC(=O)C(C)(C)C)OCC1(C)C
- fold change (FC) [1]: 106

Compound: CC(C)(C)C(=O)OCO[P@@]1(=O)OCC(C)(C)[C@H](C(=O)NCCC(=O)OCCc2ccccn2)O1
- fold change (FC) [1]: 100
- half-life [2]: < 9.6 min

Compound: COC(=O)CCNC(=O)[C@@H]1O[P@](=O)(OCOC(=O)c2ccnn2C)OCC1(C)C
- half-life [2]: < 9.6 min

Compound: COC(=O)CCNC(=O)[C@@H]1OP(=O)(Oc2ccc(F)cc2)OCC1(C)C (mixture of isomers)
- half-life [2]: > 60 min

Compound: CCCC(=O)OCOP1(=O)OCC(C)(C)[C@H](C(=O)NCCC(=O)OC)O1 (mixture of isomers)
- fold change (FC) [1]: 84

Compound: COC(=O)CCNC(=O)[C@@H]1OP(=O)(OCOC(=O)c2scnc2C(C)(C)C)OCC1(C)C (mixture of isomers)
- fold change (FC) [1]: 3

Compound: COC(=O)CCNC(=O)[C@@H]1O[P@@](=O)(Oc2ccc(F)cc2)OCC1(C)C
- fold change (FC) [1]: 2

Compound: CCOC(=O)CCNC(=O)[C@@H]1O[P@@](=O)(OCOC(=O)C(C)(C)C)OCC1(C)C
- fold change (FC) [1]: 85
- half-life [2]: 16.8 min

Compound: COC(=O)CCNC(=O)[C@@H]1OP(=O)(OCOC(=O)c2cc(C)nn2C)OCC1(C)C (mixture of isomers)
- fold change (FC) [1]: 42

Compound: CCC(CC)C(=O)OCOP1(=O)OCC(C)(C)[C@H](C(=O)NCCC(=O)OC)O1 (mixture of isomers)
- fold change (FC) [1]: 369

Compound: CC(C)(C)C(=O)OCO[P@@]1(=O)OCC(C)(C)[C@H](C(=O)NCCC(=O)OC2CCN(Cc3ccccc3)C2)O1 (stereo partly specified)
- fold change (FC) [1]: 207
- half-life [2]: 11.4 min

Compound: COC(=O)CCNC(=O)[C@@H]1O[P@@](=O)(OCOC(=O)c2cc(C(C)(C)C)n[nH]2)OCC1(C)C
- half-life [3]: 30 min
- Papp [4]: 5.3 ×10⁻⁶ cm/s
- fold change (FC) [1]: 101
- half-life [2]: > 60 min

Compound: COC(=O)CCNC(=O)[C@@H]1O[P@](=O)(Oc2ccccc2C(=O)OC)OCC1(C)C
- fold change (FC) [1]: 4

Compound: COC(=O)CCNC(=O)[C@@H]1OP(=O)(OCOC(=O)c2cc(C(C)(C)C)n[nH]2)OCC1(C)C (mixture of isomers)
- fold change (FC) [1]: 85

Compound: COC(=O)CCNC(=O)[C@@H]1O[P@](=O)(OCOC(=O)c2cc(C(C)(C)C)n[nH]2)OCC1(C)C (relative stereo)
- half-life [2]: < 9.6 min

Compound: CC(C)(C)C(=O)OCO[P@@]1(=O)OCC(C)(C)[C@H](C(=O)NCCC(=O)OCc2cncs2)O1
- fold change (FC) [1]: 133
- half-life [2]: < 9.6 min

Compound: COC(=O)CCNC(=O)[C@@H]1O[P@](=O)(Oc2ccc(C(F)(F)F)cc2)OCC1(C)C
- fold change (FC) [1]: 102
- half-life [2]: > 60 min

Compound: CO[13C](=O)[13CH2][13CH2][15NH]C(=O)[C@@H]1OP(=[18O])(OCOC(=O)C(C)(C)C)OCC1(C)C (stereo partly specified)
- Activity [6]: 2.1%
- Activity [7]: 0%
- Activity [8]: 5.3%

Compound: COC(=O)CCNC(=O)[C@@H]1OP(=O)(OCOC(=O)OC(C)C)OCC1(C)C (mixture of isomers)
- fold change (FC) [1]: 199

Compound: COC(=O)CCNC(=O)[C@@H]1O[P@](=O)(OCOC(=O)c2scnc2C(C)(C)C)OCC1(C)C (relative stereo)
- half-life [2]: 26.4 min

Compound: COC(=O)CCNC(=O)[C@@H]1OP(=O)(OCOC(=O)c2ccnn2C)OCC1(C)C (mixture of isomers)
- fold change (FC) [1]: 58

Compound: COC(=O)CCNC(=O)[C@@H]1O[P@@](=O)(OCOC(=O)c2ccns2)OCC1(C)C (relative stereo)
- half-life [2]: < 9.6 min

Compound: COC(=O)CCNC(=O)[C@@H]1OP(=O)(OCOC(=O)c2ocnc2C)OCC1(C)C (mixture of isomers)
- fold change (FC) [1]: 39

Compound: COC(=O)CCNC(=O)[C@@H]1O[P@](=O)(OCOC(=O)c2ocnc2C)OCC1(C)C
- half-life [2]: 16.2 min

Compound: COC(=O)CCNC(=O)[C@@H]1OP(=O)(OCOC(=O)c2ccncc2)OCC1(C)C (mixture of isomers)
- fold change (FC) [1]: 35

Compound: COC(=O)CCNC(=O)[C@@H]1O[P@@](=O)(OCOC(=O)c2cncs2)OCC1(C)C (relative stereo)
- half-life [5]: < 9.6 min

Compound: COC(=O)CCNC(=O)[C@@H]1O[P@](=O)(OCOC(=O)c2ccns2)OCC1(C)C (relative stereo)
- half-life [2]: < 9.6 min

Compound: COC(=O)CCNC(=O)[C@@H]1O[P@@](=O)(OC(C)OC(=O)C(C)(C)C)OCC1(C)C (stereo partly specified)
- fold change (FC) [1]: 3

Compound: COC(=O)CCNC(=O)[C@@H]1O[P@](=O)(Oc2ccc(F)cc2)OCC1(C)C
- Papp [4]: 16 ×10⁻⁶ cm/s
- fold change (FC) [1]: 87

Compound: CC(C)(C)OC(=O)CCNC(=O)[C@@H]1OP(=O)(OCOC(=O)C(C)(C)C)OCC1(C)C (mixture of isomers)
- fold change (FC) [1]: 2
- half-life [2]: > 60 min
